Data reported in ChEMBL document CHEMBL1124220 (J Med Chem, 1988).
Non-standard residues stand in square brackets, D forms with d. Residues, ends and D or L forms follow the SMILES beside them. 3Thi = N[C@@H](Cc1ccsc1)C(=O)O; Sar = CNCC(=O)O

Experiments:
Assay type in all cases: functional
[1] = test system: Rattus norvegicus; assay: In vivo angiotensin II like activity was measured in rat blood pressure assay expressed as percent activity relative to A II
[2] = test system: Rattus norvegicus; assay: In vivo agonist angiotensin II like activity was measured in rat blood pressure increase by a 1 ug iv injection
Method in brief: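 Rat blood pressure in vivo. Residual AII-like activity read as the pressor rise (mmHg) after a 1-μg intravenous bolus of compound. Mean of at least five tests with standard error.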

[3] = species: Oryctolagus cuniculus; assay: In vitro agonist angiotensin II like activity was measured in the rabbit aorta strip assay
Method in brief: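 Isolated rabbit aortic strips in vitro. Agonist (AII-like) activity expressed as percent of the activity of AII.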

[4] = test system: Rattus norvegicus; assay: Antagonist activity ID50 was measured in vivo in the rat blood pressure assay
Method in brief: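 Rat blood pressure in vivo, 250-g rats, compound given by infusion. AII dose-response curves measured before and during the infusion. ID50 expressed as ng/rat per min. Mean of at least five tests with standard error.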

Row | SMILES | Activity [1] [%] | BP increase [2] [mmHg] | Activity [3] [%] | ID50 [4] [ng min-1 rat-1]
1 | CC[C@H](C)[C@H](NC(=O)[C@H](Cc1ccc(O)cc1)NC(=O)[C@@H](NC(=O)[C@@H](N)CCCCN=C(N)N)C(C)C)C(=O)N[C@@H](Cc1c[nH]cn1)C(=O)N1CCC[C@H]1C(=O)N[C@@H](Cc1ccccc1)C(=O)O | 2.07 | – | – | –
2 | CC[C@H](C)[C@H](NC(=O)[C@@H]1CCCN1C(=O)[C@H](Cc1c[nH]cn1)NC(=O)[C@@H](NC(=O)[C@H](Cc1ccc(O)cc1)NC(=O)[C@@H](NC(=O)[C@@H](C)N)C(C)C)[C@@H](C)CC)C(=O)O | – | 5 | 0 | 100
3 | CC[C@H](C)[C@H](NC(=O)[C@@H]1CCCN1C(=O)[C@H](Cc1c[nH]cn1)NC(=O)[C@@H](NC(=O)[C@H](Cc1ccc(O)cc1)NC(=O)[C@@H](NC(=O)[C@H](N)CCCN=C(N)N)C(C)C)[C@@H](C)CC)C(=O)O | – | 5 | 0 | 100
4 | CC[C@H](C)[C@H](NC(=O)[C@@H]1CCCN1C(=O)[C@H](Cc1c[nH]cn1)NC(=O)[C@@H](NC(=O)[C@H](Cc1ccc(O)cc1)NC(=O)[C@@H](NC(=O)[C@@H](CCCN=C(N)N)NC(=O)CNC)C(C)C)[C@@H](C)CC)C(=O)O | – | 10 | 0 | 100
5 | CC[C@H](C)[C@H](NC(=O)[C@@H]1CCCN1C(=O)[C@H](Cc1c[nH]cn1)NC(=O)[C@@H](NC(=O)[C@H](Cc1ccc(O)cc1)NC(=O)[C@@H](NC(=O)[C@@H](CCCCN)NC(=O)CNC)C(C)C)[C@@H](C)CC)C(=O)O | – | 12.5 | 0 | 50
6 | CC[C@@H](N)C(=O)N[C@H](C(=O)N[C@@H](Cc1ccc(O)cc1)C(=O)N[C@H](C(=O)N[C@@H](Cc1c[nH]cn1)C(=O)N1CCC[C@H]1C(=O)N[C@@H](Cc1ccccc1)C(=O)O)[C@@H](C)CC)C(C)C | 22 | – | – | –
7 | CC[C@H](C)[C@H](NC(=O)[C@@H]1CCCN1C(=O)[C@H](Cc1c[nH]cn1)NC(=O)[C@@H](NC(=O)[C@H](Cc1ccc(O)cc1)NC(=O)[C@@H](NC(=O)[C@@H](C)NC)C(C)C)[C@@H](C)CC)C(=O)O | – | 10 | 0 | 25
8 | CC[C@H](C)[C@H](NC(=O)[C@@H]1CCCN1C(=O)[C@H](Cc1c[nH]cn1)NC(=O)[C@@H](NC(=O)[C@H](Cc1ccc(O)cc1)NC(=O)[C@@H](NC(=O)[C@H](CCCN=C(N)N)NC(=O)CNC)C(C)C)[C@@H](C)CC)C(=O)O | – | 10.2 | 0 | 10
9 | CC[C@H](C)[C@H](NC(=O)[C@H](Cc1ccc(O)cc1)NC(=O)[C@@H](NC(=O)[C@H](C)NC(=O)[C@@H](N)CC(=O)O)C(C)C)C(=O)N[C@@H](Cc1c[nH]cn1)C(=O)N1CCC[C@H]1C(=O)N[C@@H](Cc1ccccc1)C(=O)O (H-DAVYIHPF-OH) | 7.7 | – | – | –
10 | CC[C@H](C)[C@H](NC(=O)[C@@H]1CCCN1C(=O)[C@H](Cc1ccccc1)NC(=O)[C@@H](NC(=O)[C@H](Cc1ccc(O)cc1)NC(=O)[C@@H](NC(=O)[C@H](CCCN=C(N)N)NC(=O)CNC)C(C)C)[C@@H](C)CC)C(=O)O (H-[Sar]RVYIFPI-OH) | – | 10 | 0 | 100
11 | CC[C@H](C)[C@H](NC(=O)[C@@H]1CCCN1C(=O)[C@H](Cc1c[nH]c2ccccc12)NC(=O)[C@@H](NC(=O)[C@H](Cc1ccc(O)cc1)NC(=O)[C@@H](NC(=O)[C@H](CCCN=C(N)N)NC(=O)CNC)C(C)C)[C@@H](C)CC)C(=O)O (H-[Sar]RVYIWPI-OH) | – | 7.5 | 0 | 100
12 | CC[C@H](C)[C@H](NC(=O)[C@@H]1CCCN1C(=O)[C@H](Cc1ccsc1)NC(=O)[C@@H](NC(=O)[C@H](Cc1ccc(O)cc1)NC(=O)[C@@H](NC(=O)[C@H](CCCN=C(N)N)NC(=O)CNC)C(C)C)[C@@H](C)CC)C(=O)O (H-[Sar]RVYI[3Thi]PI-OH) | – | 12.5 | 0 | 100
13 | CC[C@H](C)[C@H](NC(=O)[C@@H]1CCCN1C(=O)[C@H](Cc1c[nH]cn1)NC(=O)[C@@H](NC(=O)[C@H](Cc1ccc(O)cc1)NC(=O)[C@@H](NC(=O)CN(C)C(=O)CNC)C(C)C)[C@@H](C)CC)C(=O)O (H-[Sar][Sar]VYIHPI-OH) | – | 8.5 | 0 | 150
